Consider three molecules from ChEMBL document CHEMBL3616456, “Potential of aryl-urea-benzofuranylthiazoles hybrids as multitasking agents in Alzheimer's disease” (Eur J Med Chem, 2015).

SMILES strings stand for the structures.

One data set concerns the target Acetylcholinesterase (Electrophorus electricus, UniProt O42275). Kind of data set: Inhibition of electric eel acetylcholinesterase using acetylthiocholine iodide as substrate preincubated for 15 mins followed by substrate addition by Ellman's method. (In general: Ellman's reagent forms a yellow product with free thiols.)
The target of a further data set is Cholinesterase (Equus caballus, UniProt P81908). Kind of data set: Inhibition of horse serum butyrylcholinesterase using butyrylthiocholine iodide as substrate preincubated for 15 mins followed by substrate addition by Ellman's method. The gist of the method:
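Enzyme in 100 mM phosphate buffer pH 8.0 with sample (n-propanol as solvent and control) preincubated 15 min at 25°C. Reaction started with butyrylthiocholine iodide (0.79 mM solution) plus DTNB. Thiolate-DTNB yellow product followed at 412 nm. IC50 taken from inhibition (%) curves at five concentrations: 12.5, 25, 50, 100 and 200 µM.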

A short description of data set [1]: Antioxidant activity assessed as ABTS cation radical scavenging activity measured after 6 mins. To be noted: ABTS cation radical.
The nature of data set [2]: Antioxidant activity assessed as cupric reducing antioxidant capacity measured after 1 hr. It is filed as physicochemical.
The nature of data set [3]: Selectivity index, ratio of IC50 for horse serum butyrylcholinesterase to IC50 for electric eel acetylcholinesterase.
Data set [4] has as its target Cholinesterase (Equus caballus) (UniProt P81908). The data set is described as follows: Potency index, ratio of galanthamine IC50 to compound IC50 for horse serum butyrylcholinesterase.
For data set [5] the target is unchanged. The data set is described as follows: Potency index, ratio of donepezil IC50 to compound IC50 for horse serum butyrylcholinesterase.

Sequence of Cholinesterase (P81908 whole entry): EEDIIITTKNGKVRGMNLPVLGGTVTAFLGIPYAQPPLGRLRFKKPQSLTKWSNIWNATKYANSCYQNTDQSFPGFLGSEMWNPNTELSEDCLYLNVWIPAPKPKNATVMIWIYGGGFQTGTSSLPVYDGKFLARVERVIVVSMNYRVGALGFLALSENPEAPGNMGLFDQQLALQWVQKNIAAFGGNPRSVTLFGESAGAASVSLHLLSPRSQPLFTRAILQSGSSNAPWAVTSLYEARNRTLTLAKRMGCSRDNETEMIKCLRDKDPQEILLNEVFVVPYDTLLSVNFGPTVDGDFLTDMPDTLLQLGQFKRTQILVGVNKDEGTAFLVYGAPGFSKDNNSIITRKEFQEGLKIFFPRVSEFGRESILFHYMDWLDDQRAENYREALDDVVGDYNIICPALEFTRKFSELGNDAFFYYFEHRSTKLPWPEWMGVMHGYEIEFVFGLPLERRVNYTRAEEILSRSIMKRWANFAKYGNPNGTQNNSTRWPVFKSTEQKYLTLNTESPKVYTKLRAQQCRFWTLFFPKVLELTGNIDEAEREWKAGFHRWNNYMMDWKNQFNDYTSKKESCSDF
Sequence of Acetylcholinesterase (O42275 whole entry): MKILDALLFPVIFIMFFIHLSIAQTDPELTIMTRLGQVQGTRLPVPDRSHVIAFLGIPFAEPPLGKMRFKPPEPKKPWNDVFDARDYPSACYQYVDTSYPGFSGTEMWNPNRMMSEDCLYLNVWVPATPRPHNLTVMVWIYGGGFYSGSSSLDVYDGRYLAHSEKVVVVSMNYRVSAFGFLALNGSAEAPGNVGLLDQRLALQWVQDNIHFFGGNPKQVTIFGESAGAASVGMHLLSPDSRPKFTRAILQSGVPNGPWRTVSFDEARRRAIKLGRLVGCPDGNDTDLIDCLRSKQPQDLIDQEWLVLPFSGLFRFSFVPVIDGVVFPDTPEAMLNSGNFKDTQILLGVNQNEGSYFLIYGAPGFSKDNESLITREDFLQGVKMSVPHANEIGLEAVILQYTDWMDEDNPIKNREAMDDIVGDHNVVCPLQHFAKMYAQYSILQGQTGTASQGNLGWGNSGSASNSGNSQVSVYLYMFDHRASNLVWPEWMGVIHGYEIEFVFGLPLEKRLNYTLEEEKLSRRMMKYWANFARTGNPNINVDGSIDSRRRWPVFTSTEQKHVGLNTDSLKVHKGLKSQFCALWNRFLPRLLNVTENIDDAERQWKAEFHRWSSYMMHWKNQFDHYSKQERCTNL
Sequence of Cholinesterase (Equus caballus) (P81908 whole entry): as the sequence (P81908 whole entry) above

Regarding `O=C(Nc1ccc(I)cc1)Nc1nc(-c2cc3cc([N+](=O)[O-])ccc3o2)cs1`, the IC50 (in general, the point on the concentration scale where inhibition reaches its midpoint) against Acetylcholinesterase came out at 5.53 µM; against Cholinesterase, 2.03 µM; in data set [1], 62.4 µM. In data set [2], the A0.5 was above 200 µM. Further, the values for the Ratio IC50 in data set [3], in data set [4] and in data set [5] were 0.37, 8.5 and 2.3, respectively.
With `COc1ccccc1NC(=O)Nc1nc(-c2cc3cc(Br)ccc3o2)cs1`, the IC50 against Acetylcholinesterase came to 78.8 µM; against Cholinesterase, 154 µM; in data set [1] it was 77.2 µM. In addition, in data set [2], the A0.5 is 92.68 µM. The Ratio IC50 in data set [3] turned out to be 1.95.
On the same counts, the results for `O=C(Nc1ccc(I)cc1)Nc1nc(-c2cc3cc(Br)ccc3o2)cs1` are 6.42 µM, 43.6 µM, above 200 µM, above 200 µM and 6.8.
